Experimental data of several laboratories.
Protocols differ between the studies behind these lines.
Target: Mitogen-activated protein kinase kinase kinase 9 (MAP3K9, Homo sapiens, UniProt P80192)

`CNC(=O)c1cc(Oc2ccc(NC(=O)Nc3ccc(Cl)c(C(F)(F)F)c3)cc2)ccn1` has an inhibition of -6% (enzyme activity; inhibitor; 0.3 µM).
`CCCCNc1ncc2c(-c3ccc(F)cc3)nn(C[C@H]3CC[C@H](N)CC3)c2n1` has an inhibition of 54.9% (target engagement in cells; inhibitor; chemoproteomics; 20 mM).
`c1ccc(N2CCN(Cc3nc4ccccc4[nH]3)CC2)nc1` gave a remaining binding of 100% (binding; competition with immobilised ligand; 1 µM).
For `O=C(NCCCNc1nc(Nc2cccc(NC(=O)N3CCCC3)c2)ncc1C1CC1)C1CCC1`, the remaining activity was 31% (enzyme activity; inhibitor; radiometric; 1 µM).
For `Cc1ccc(Nc2nccc(N(C)c3ccc4c(C)n(C)nc4c3)n2)cc1S(N)(=O)=O`, the inhibition was 88% (enzyme activity; inhibitor; 0.3 µM).
`COc1cc(/C=C/C(=O)CC(=O)/C=C/c2ccc(O)c(OC)c2)ccc1O` gave an activity vs control of 14% (enzyme activity; inhibitor; 1 µM).
For `CCC(=O)N[C@H]1CC[C@@H](C(=O)N(C)c2ccc(-c3nc4ccccc4o3)cc2)C1`, the remaining binding was 100% (cell-free assay; competition with immobilised ligand; 1 µM).
For `C=CC(=O)Nc1cc(Nc2nccc(Nc3cc(Cl)c(F)cc3C(C)(C)O)n2)c(OC)cc1N1CC[C@@H](N(C)C)C1`, the inhibition was 33% (enzyme activity; inhibitor; 1 µM).
For `CCS(=O)(=O)c1cc2cc(C[C@](O)(CC(C)(C)c3ccc(F)cc3C(N)=O)C(F)(F)F)[nH]c2cn1`, the remaining binding was 98% (cell-free assay; competition with immobilised ligand; 1 µM).
For `CCCS(=O)(=O)Nc1ccc(F)c(C(=O)c2c[nH]c3ncc(-c4ccc(Cl)cc4)cc23)c1F`, the inhibition was < 10% (enzyme activity; inhibitor; 1 µM).
With `COc1cc2c(Nc3ccc(Br)cc3F)ncnc2cc1OCC1CCN(C)CC1` the remaining signal was 96.1% (cell-free assay; 0.5 µM).
The remaining activity of `NS(=O)(=O)c1ccc(CNc2nc(Nc3cccc(NC(=O)N4CCCC4)c3)ncc2C2CC2)cc1` is reported as 89% (enzyme activity; inhibitor; radiometric; 1 µM).
For `Cc1nc(N2CC[C@@H](O)C2)ncc1-c1cc(C(F)(F)F)cc2[nH]ncc12`, the remaining binding was 100% (binding; competition with immobilised ligand; 1 µM).
`NS(=O)(=O)c1ccc(CNc2ccnc(Nc3cccc(NC(=O)N4CCCC4)c3)n2)cc1` gave a remaining activity of 86% (enzyme activity; inhibitor; radiometric; 1 µM).
For `Cc1c(C(=O)O)cc(-c2ccc(C3CCNCC3)cc2)c2ccc(-c3ccc(C(F)(F)F)cc3)cc12`, the remaining binding was 92% (binding; competition with immobilised ligand; 1 µM).
With `Oc1cccc(-c2nc(N3CCOCC3)c3oc4ncccc4c3n2)c1` the remaining signal was 103% (cell-free assay; 0.5 µM).
The remaining activity of `Brc1cnc(Nc2cccc(CN3CCOCC3)c2)nc1NCCc1c[nH]cn1` is reported as -1% (enzyme activity; inhibitor; radiometric; 1 µM).
The activity vs control of `Cc1cc(NC(=O)c2cccc3cc(-c4cccc5[nH]nc(N)c45)ccc23)ccc1F` is reported as 96% (enzyme activity; inhibitor; 0.1 µM).
`Cc1nn(CC(F)(F)F)cc1Nc1nccc(NCCc2cnc[nH]2)n1` has a remaining activity of 77% (enzyme activity; inhibitor; radiometric; 1 µM).
`Cc1c[nH]c2nccc(Oc3c(F)cc(Nc4cc(Cl)nc(N)n4)cc3F)c12` has a remaining binding of 89% (cell-free assay; competition with immobilised ligand; 0.1 µM).
`O=C(Nc1cnn(-c2csc(C(=O)NC3COC3)c2)c1)Nc1ccccc1Cl` gave a remaining activity of 95.1% (enzyme activity; inhibitor; 5 µM).
With `CCCOc1ccc([C@@H]2[C@@H](C(=O)O)[C@H](c3ccc4c(c3)OCO4)CN2CC(=O)Nc2c(CC)cccc2CC)cc1` the remaining binding was 93% (cell-free assay; competition with immobilised ligand; 1 µM).
For `C#Cc1cccc(Nc2ncnc3cc(OCCOC)c(OCCOC)cc23)c1`, the remaining signal was 111% (cell-free assay; 0.5 µM).
`c1cc(CN2CCOCC2)cc(Nc2nccc(NCCc3cnc[nH]3)n2)c1` gave a remaining activity of 73% (enzyme activity; inhibitor; radiometric; 1 µM).
`O=C(O)[C@H]1[C@H](Cn2nnc3ccccc3c2=O)CC[C@@H]1C(=O)c1ccc(OCCC2CCOCC2)cc1` gave a remaining binding of 81% (cell-free assay; competition with immobilised ligand; 1 µM).
`Cc1nn(CC(F)(F)F)cc1Nc1ncc(C2CC2)c(NCCCNC(=O)C2CCC2)n1` has a remaining activity of 78% (enzyme activity; inhibitor; radiometric; 1 µM).
With `COc1cc2ncnc(Nc3ccc(Oc4ccccc4)c(C)c3C)c2cc1OC` the inhibition was 1% (enzyme activity; inhibitor; 1 µM).
`c1cc(CN2CCOCC2)cc(Nc2ncc(C3CC3)c(NCCc3c[nH]cn3)n2)c1` gave a remaining activity of 7% (enzyme activity; inhibitor; radiometric; 1 µM).
`Nc1ncnc2occ(-c3ccc(NC(=O)Nc4cc(C(F)(F)F)ccc4F)cc3)c12` has a remaining signal of 2% (cell-free assay; inhibitor; 20 µM).
